Data on 16 compounds can be found in paper PMC3654864 (Journal of medicinal chemistry, 2012).

Data set [1] relates to PC3 prostate cancer cell lines. Description: MTT cytotoxicity assay in PC3 cells. It is filed as cell-based, human. (In general: Formazan colour is commonly taken as a measure of viable cells.)
The nature of data set [2]: pH-responsive hydrolysis to emetine in phosphate buffer, quantified by HPLC. It is filed as physicochemical. The conditions noted are these: for activation to emetine at pH 5.5: pH 5.5, over a 48 h period; for percent emetine released (hydrolysis to emetine) at pH 6.5: phosphate buffer pH 6.5, 37 °C. A digest of the protocol: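 Pure test compound was incubated at 37 °C in aqueous phosphate buffer at pH 5.5, 6.5 or 7.4 for 24–48 h; stability at pH 7.4 was followed up to 5 days. Samples were analysed by HPLC to quantify released emetine. Percent conversion is the percent emetine in the sample mixture.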

Data set [3] deals with PC3 and LNCaP prostate cancer cell lines. Description: In-vitro cytotoxicity in PC3 and LNCaP, summary statements for both lines. Type of data set: cell-based, human. A digest of the protocol: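 MTT colorimetric assay on human prostate cancer cells (androgen receptor-positive LNCaP, androgen receptor-negative PC3). Cells were exposed to six concentrations of test compound for 7 days, with viable cells read spectrophotometrically on days 3, 5 and 7. IC50 was taken from the day-7 read. Emetine was run in the same assay.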

The next data set concerns healthy mice. Description: In-vivo toxicity study in healthy mice. The following applies: for toxicity on three-week follow-up: after 100 mg/kg iv daily for five days, studied for three weeks; for appearance of mice / percent weight loss relative to control mice: 33 mg/kg; for appearance of mice: 48 hours; for percent weight loss relative to control mice: within 48 hours of daily dosing; for percent weight change within 48 hours versus control group: 100 mg/kg; for signs of toxicity: 100 mg/kg body weight daily for five days.

Data set [4] relates to LNCaP prostate cancer cell lines. Description: MTT cytotoxicity assay in LNCaP cells. It is filed as cell-based, human. The following applies: 7 day, relative to compound 13.
Where [5] appears, read: PC3, Figures 4a-f, time at which optimum IC50 is reached or pattern.

pIC50: −log10 of the molar value. Where two headings read alike, the source gives them in different places.

Take `CC[C@H]1CN2CCc3cc(OC)c(OC)cc3[C@@H]2C[C@@H]1C[C@@H]1c2cc(OC)c(OC)cc2CCN1C(=O)NCc1ccccc1` [Compound 7]: in data set [1], the “progress of cytotoxicity (IC50) over day 3, 5 and 7” value (from here on “progress … over day 3, 5 and 7”) is given as “reach an optimum by day 3”.

Turning to `CC[C@H]1CN2CCc3cc(OC)c(OC)cc3[C@@H]2C[C@@H]1C[C@@H]1c2cc(OC)c(OC)cc2CCN1C(=O)/C=C\C(=O)[O-].[Na+]` [Compound 25], the “activation to emetine at pH 5.5” value in data set [2] is reported as “activated to emetine”.

With `CC[C@H]1CN2CCc3cc(OC)c(OC)cc3[C@@H]2C[C@@H]1C[C@@H]1c2cc(OC)c(OC)cc2CCN1C(=S)[S-].[Na+]` [Compound 13], the “7th day IC50 fold higher than emetine” value in data set [3] (LNCaP and PC3, 7th day, relative to emetine) was “about 3 fold”. Moreover, in data set [1] (setting [5]), the “progress … over day 3, 5 and 7” value is reported as “an optimum IC50 value was obtained by day 5”. Besides, the “toxicity on three-week follow-up” value in the data set with healthy mice was “no noticeable effect of toxicity”. In the data set on healthy mice (iv), the appearance of mice entry was “appeared healthy with no noticeable signs of toxicity”, the “percent weight loss relative to control mice” value is on record as “no significant difference”, the “percent weight change within 48 hours versus control group” value is reported as “very similar to that obtained for the control group” and the signs of toxicity entry is “no sign of toxicity”. In addition, the “activation to emetine at pH 5.5” value in data set [2] is on record as “activated to emetine”. Further, the “percent hydrolysis to emetine at pH 5.5” value in data set [2] (phosphate buffer pH 5.5, 37 °C, within 48 hours) is listed as “about 94.5%”. In data set [2] (within 48 hours), the “percent emetine released (hydrolysis to emetine) at pH 6.5” value (“percent emetine released” for short) amounted to 13.2%.

In the case of `CC[C@H]1CN2CCc3cc(OC)c(OC)cc3[C@@H]2C[C@@H]1C[C@@H]1c2cc(OC)c(OC)cc2CCN1S(=O)(=O)c1ccc(OC)cc1` [Compound 12], the “progress … over day 3, 5 and 7” value in data set [1] is on record as “an optimum IC50 value was obtained by day 5”.

On to `CC[C@H]1CN2CCc3cc(OC)c(OC)cc3[C@@H]2C[C@@H]1C[C@@H]1c2cc(OC)c(OC)cc2CCN1C(=O)/C=C(/C)C(=O)[O-].[Na+]` [Compound 26], for which, in data set [1], the “progress … over day 3, 5 and 7” value is listed as “an optimum IC50 value was obtained by day 5”. Also, the “toxicity on three-week follow-up” value in the data set on healthy mice is “no noticeable effect of toxicity”. Also, in the data set with healthy mice (iv), the “percent weight change within 48 hours versus control group” value is recorded as “very similar to that obtained for the control group” and the signs of toxicity entry was “no sign of toxicity”. Besides, in data set [2], the “activation to emetine at pH 5.5” value is “activated to emetine”. Further, the “percent emetine released” value in data set [2] (within 48 hours) is on record as “about 50%”.

For `CC[C@H]1CN2CCc3cc(OC)c(OC)cc3[C@@H]2C[C@@H]1C[C@@H]1c2cc(OC)c(OC)cc2CCN1C(=O)OCc1ccccc1` [Compound 15], the “progress … over day 3, 5 and 7” value in data set [1] (setting [5]) was “progressive decrease in IC50 values”.

For the compound `CC[C@H]1CN2CCc3cc(OC)c(OC)cc3[C@@H]2C[C@@H]1C[C@@H]1c2cc(OC)c(OC)cc2CCN1C(=S)SCc1ccccc1` [Compound 14], the “fold increase of IC50 relative to 13” value in data set [1] (PC3, 7 day, relative to compound 13) was approximately 18 fold; in data set [4], “about 24 fold”. For the same compound, the “progress … over day 3, 5 and 7” value in data set [1] (setting [5]) is listed as “progressive decrease in IC50 values”.

In the case of `CC[C@H]1CN2CCc3cc(OC)c(OC)cc3[C@@H]2C[C@@H]1C[C@@H]1c2cc(OC)c(OC)cc2CCN1C(=O)/C=C\C(=O)O` [Compound 21], in data set [2], the “activation to emetine at pH 5.5” value is listed as “activated to emetine”. In addition, the “percent emetine released” value in data set [2] (within 48 hours) was “about 50%”.

As usually defined, the pIC50 is −log10 of the IC50, conventionally taken in molar units. With `CC[C@H]1CN2CCc3cc(OC)c(OC)cc3[C@@H]2C[C@@H]1C[C@H]1NCCc2cc(OC)c(OC)cc21.Cl.Cl` [emetine, Emetine, reference compound], the pIC50 in data set [3] (Homo sapiens, LNCaP, read-out: IC50 range of emetine) is 7.48 to 7.63. For the same compound, in the data set with healthy mice (iv, 33 mg/kg body weight, within the period of study), the lethality result is reported as “did not kill the mice”. In the data set with healthy mice (iv, 33 mg/kg daily dosing), the “average weight loss over a 48 hour period” value is recorded as “about 3.6%”. For the same compound, in the data set with healthy mice (iv), the appearance of mice result was “appeared lethargic” and the “percent weight loss relative to control mice” value is listed as “about 4”. The lethality result with healthy mice (iv, single dose 100 mg/kg body weight, within 48 hours) was “killed all three mice”.

With `CC[C@H]1CN2CCc3cc(OC)c(OC)cc3[C@@H]2C[C@@H]1C[C@@H]1c2cc(OC)c(OC)cc2CCN1C(=O)NCc1ccc(OC)cc1` [Compound 8], in data set [1], the “progress … over day 3, 5 and 7” value is on record as “progressive decrease in IC50 values”.

For `CC[C@H]1CN2CCc3cc(OC)c(OC)cc3[C@@H]2C[C@@H]1C[C@@H]1c2cc(OC)c(OC)cc2CCN1C(=O)/C=C(/CC(=O)[O-])C(=O)[O-].[Na+].[Na+]` [Compound 27], the “activation to emetine at pH 5.5” value in data set [2] is given as “activated to emetine”.

Take `CC[C@H]1CN2CCc3cc(OC)c(OC)cc3[C@@H]2C[C@@H]1C[C@@H]1c2cc(OC)c(OC)cc2CCN1C(=O)/C=C(/C)C(=O)O` [Compound 22]: in data set [2], the “activation to emetine at pH 5.5” value is listed as “activated to emetine”. Besides, the “percent emetine released” value in data set [2] (within 48 hours) is listed as approximately 80%.

As to `CC[C@H]1CN2CCc3cc(OC)c(OC)cc3[C@@H]2C[C@@H]1C[C@@H]1c2cc(OC)c(OC)cc2CCN1C(=S)NCc1ccc(Cl)cc1` [Compound 6], the “progress … over day 3, 5 and 7” value in data set [1] (setting [5]) was “reach an optimum by day 3”.

For the compound `CC[C@H]1CN2CCc3cc(OC)c(OC)cc3[C@@H]2C[C@@H]1C[C@@H]1c2cc(OC)c(OC)cc2CCN1C(=S)NCc1ccc(OC)cc1` [Compound 5], in data set [1] (setting [5]), the “progress … over day 3, 5 and 7” value is reported as “an optimum IC50 value was obtained by day 5”.

Regarding `CC[C@H]1CN2CCc3cc(OC)c(OC)cc3[C@@H]2C[C@@H]1C[C@@H]1c2cc(OC)c(OC)cc2CCN1C(=O)NCc1ccc(Cl)cc1` [Compound 9], the “progress … over day 3, 5 and 7” value in data set [1] (setting [5]) is listed as “reach an optimum by day 3”.

`CC[C@H]1CN2CCc3cc(OC)c(OC)cc3[C@@H]2C[C@@H]1C[C@@H]1c2cc(OC)c(OC)cc2CCN1C(=O)CCC(=O)[O-].[Na+]` [Compound 24]: in data set [1], the “progress … over day 3, 5 and 7” value is “an optimum IC50 value was obtained by day 5”.
